This is an account of results in ChEMBL document CHEMBL1126899, “Nonpeptide angiotensin II antagonists derived from 1H-pyrazole-5-carboxylates and 4-aryl-1H-imidazole-5-carboxylates” (J Med Chem, 1993).

Active and inactive are the calls of the source. No cut-off for these calls is given here.

The subject of test [1] is Rattus norvegicus. The test can be described thus: Peak percent inhibition of Angiotensin II pressor response in conscious, normotensive rats 1 at mg/kg iv. In kind it is functional. The essentials: (§1)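 Male Sprague-Dawley rats (300–400 g), conscious, catheterized for iv dosing and for arterial pressure and heart rate. Compound given iv or po; PEG 400 vehicle in some oral cases. AII 0.1 μg/kg iv boluses at set intervals afterward. % inhibition of the MAP rise was calculated at each time point, and the peak was taken. Averaged from at least two rats unless noted.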

Test [2] addresses T1, Type-1 angiotensin II receptor (Oryctolagus cuniculus, UniProt P34976).
T1 sequence (P34976 whole entry): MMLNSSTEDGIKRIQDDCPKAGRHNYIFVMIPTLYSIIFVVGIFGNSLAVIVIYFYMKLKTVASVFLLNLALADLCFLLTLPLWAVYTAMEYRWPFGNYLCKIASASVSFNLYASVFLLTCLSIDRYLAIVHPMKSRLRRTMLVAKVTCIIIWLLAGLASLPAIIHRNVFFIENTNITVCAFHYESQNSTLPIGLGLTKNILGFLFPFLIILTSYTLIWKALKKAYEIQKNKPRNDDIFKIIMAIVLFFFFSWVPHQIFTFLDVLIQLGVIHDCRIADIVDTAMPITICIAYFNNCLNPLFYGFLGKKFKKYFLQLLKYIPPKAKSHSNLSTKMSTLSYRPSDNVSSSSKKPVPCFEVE
The test can be described thus: Evaluation of Angiotensin II antagonistic activity by displacement of [125I]-Sar Ile-AII at the rabbit aorta Angiotensin II receptor, type 1. The test is classed as tissue-based. The procedure, abridged: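 Rabbit aorta membranes, run without BSA. Competition against [¹²⁵I]Sar¹Ile⁸-AII, in duplicate tubes. Some values are means of two or more separate assays. Standard error is estimated at <30% of the mean.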

Test [3] relates to Rattus norvegicus. Kind of test: Time to produce onset of action for inhibition of Angiotensin II pressor response in conscious, normotensive rats 1 at mg/kg iv. The test is classed as functional. The procedure, abridged: (§2)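 Conscious male Sprague-Dawley rats (300–400 g), instrumented for iv dosing and arterial pressure. A single iv or po bolus of compound (PEG 400 for some oral doses), then repeated AII challenges at 0.1 μg/kg iv. […] Averaged from at least two rats unless noted.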

Test [4] deals with Rattus norvegicus. The test can be described thus: Peak percent inhibition of Angiotensin II pressor response in conscious, normotensive rats at 0.1 mg/kg iv (no. of animals treated). In kind it is functional. The procedure, abridged:
as §1

In test [5] the test system is Rattus norvegicus. The test can be described thus: Time to produce onset of action for inhibition of pressor response in conscious, normotensive rats at 0.3 mg/kg po (no. of animals treated). In kind it is functional. The procedure, abridged:
as §2

Test [6] deals with Rattus norvegicus. Kind of test: Peak percent inhibition of Angiotensin II pressor response in conscious, normotensive rats at 0.3 mg/kg po(no. of animals treated). In kind it is functional. The procedure, abridged:
as §1

In test [7] the test system is Rattus norvegicus. The test can be described thus: Time to produce onset of action for inhibition of pressor response in conscious, normotensive rats at 0.1 mg/kg iv (no. of animals treated). The test is classed as functional. The essentials:
as §2

The subject of test [8] is Rattus norvegicus. Kind of test: Time to produce onset of action for inhibition of pressor response in conscious, normotensive rats at 1 mg/kg po (no. of animals treated). The test is classed as functional. The essentials:
as §2

Test [9] concerns Rattus norvegicus. The test can be described thus: Peak percent inhibition of Angiotensin II pressor response in conscious, normotensive rats at 0.3 mg/kg iv (no. of animals treated). The test is classed as functional. The procedure, abridged:
as §1

Test [10] has as its system Rattus norvegicus. Kind of test: Peak percent inhibition of Angiotensin II pressor response in conscious, normotensive rats at 0.3 mg/kg po (no. of animals treated). In kind it is functional. The procedure, abridged: as §1
The test system of test [11] is Rattus norvegicus. The test can be described thus: Peak percent inhibition of Angiotensin II pressor response in conscious, normotensive rats at 1 mg/kg po (no. of animals treated). In kind it is functional. The essentials: as §1
For test [12], the system named is Rattus norvegicus. Kind of test: Time to produce onset of action for inhibition of pressor response in conscious, normotensive rats at 0.3 mg/kg iv (no. of animals treated). The test is classed as functional. The essentials: as §2
For test [13], the system named is Rattus norvegicus. Kind of test: Time to produce onset of action for inhibition of pressor response in conscious, normotensive rats at 1 mg/kg iv (no. of animals treated). The test is classed as functional. The essentials: as §2
Test [14] concerns Rattus norvegicus. The test can be described thus: Peak percent inhibition of Angiotensin II pressor response in conscious, normotensive rats at 1 mg/kg iv (no. of animals treated). The test is classed as functional. The procedure, abridged: as §1
Test [15] has as its system Rattus norvegicus. Kind of test: Time to produce onset of action for inhibition of Angiotensin II pressor response in conscious, normotensive rats at 1 mg/kg iv; Not active. The test is classed as functional, organism-based. Set-up: dose 1 mg/kg. The essentials: as §2
In test [16] the test system is Rattus norvegicus. The test can be described thus: Peak percent inhibition of Angiotensin II pressor response in conscious, normotensive rats at 1 mg/kg iv. The test is classed as functional. The essentials: as §1
Test [17] concerns Rattus norvegicus. Kind of test: Time to produce onset of action for inhibition of Angiotensin II pressor response in conscious, normotensive rats at 0..3 mg/kg iv. The test is classed as functional. The essentials:
as §2

The subject of test [18] is Rattus norvegicus. Kind of test: Peak percent inhibition of Angiotensin II pressor response in conscious, normotensive rats at 0.3 mg/kg po. The test is classed as functional. The essentials:
as §1

Test [19] has as its system Rattus norvegicus. The test can be described thus: Time to produce onset of action for inhibition of Angiotensin II pressor response in conscious, normotensive rats at 0.3 mg/kg po. In kind it is functional. The procedure, abridged: as §2
Test [20] deals with Rattus norvegicus. The test can be described thus: Time to produce onset of action for inhibition of Angiotensin II pressor response in conscious, normotensive rats at 1 mg/kg po. The test is classed as functional. The procedure, abridged:
as §2

In test [21] the test system is Rattus norvegicus. The test can be described thus: Peak percent inhibition of Angiotensin II pressor response in conscious, normotensive rats at 1 mg/kg po. In kind it is functional. The procedure, abridged:
as §1

Test [22] relates to Rattus norvegicus. The test can be described thus: Peak percent inhibition of Angiotensin II pressor response in conscious, normotensive rats at 0.3 mg/kg iv. The test is classed as functional. The procedure, abridged: as §1
The subject of test [23] is Rattus norvegicus. Kind of test: Peak percent inhibition of Angiotensin II pressor response in conscious, normotensive rats at 3 mg/kg po (no. of animals treated). In kind it is functional. The procedure, abridged: as §1
The subject of test [24] is Rattus norvegicus. The test can be described thus: Time to produce onset of action for inhibition of pressor response in conscious, normotensive rats at 3 mg/kg po (no. of animals treated). The test is classed as functional. The essentials: as §2
For test [25], the system named is Rattus norvegicus. Kind of test: Time to produce onset of action for inhibition of pressor response in conscious, normotensive rats 0.3 mg/kg po (no. of animals treated). In kind it is functional. The essentials:
as §2

Test [26] has as its system Rattus norvegicus. Kind of test: Peak percent inhibition of Angiotensin II pressor response in conscious, normotensive rats at 3 mg/kg iv (no. of animals treated). In kind it is functional. The essentials: as §1
Test [27] has as its system Rattus norvegicus. Kind of test: Time to produce onset of action for inhibition of pressor response in conscious, normotensive rats at 3 mg/kg iv (no. of animals treated). The test is classed as functional. The procedure, abridged: as §2
Test [28] concerns Rattus norvegicus. Kind of test: Time to produce onset of action for inhibition of Angiotensin II pressor response in conscious, normotensive rats at 0.1 mg/kg iv. In kind it is functional. The essentials: as §2
Test [29] deals with Rattus norvegicus. Kind of test: Peak percent inhibition of Angiotensin II pressor response in conscious, normotensive rats at 0.1 mg/kg iv. In kind it is functional. The essentials:
as §1

Test [30] concerns Rattus norvegicus. The test can be described thus: Peak percent inhibition of Angiotensin II pressor response in conscious, normotensive rats at 0.1 mg/kg po. The test is classed as functional. The procedure, abridged: as §1
For test [31], the system named is Rattus norvegicus. The test can be described thus: Time to produce onset of action for inhibition of Angiotensin II pressor response in conscious, normotensive rats at 0.1 mg/kg po. The test is classed as functional. The procedure, abridged: as §2
Test [32] has as its system Rattus norvegicus. Kind of test: Time to produce onset of action for inhibition of Angiotensin II pressor response in conscious, normotensive rats at 0.3 mg/kg iv. In kind it is functional. The procedure, abridged:
as §2

The compound `CCCCc1nn(-c2ccccc2)c(C(=O)O)c1Cc1ccc(-c2ccccc2-c2nn[nH]n2)cc1` came in with an Inhibition with Rattus norvegicus [1] of 96%. In test [2], the IC50 turned out to be 2.9 nM. The Duration in the test with Rattus norvegicus [3] is above 6 h.

In turn, `CCCCc1nc(-c2ccccc2Cl)c(C(=O)O)n1Cc1ccc(-c2ccccc2-c2nn[nH]n2)cc1` yielded an IC50 in [2] of 0.55 nM. The inhibition in vivo at 0.1 mg/kg with Rattus norvegicus [4] came to 88%. Besides, the Duration in the test with Rattus norvegicus [5] is 0.4 h; with Rattus norvegicus [7], above 6 h. This compound also had an inhibition in vivo at 0.3 mg/kg in the test with Rattus norvegicus [6] of 50%.

For `CCCCc1nc(Cl)c(C(=O)O)n1Cc1ccc(-c2ccccc2-c2nn[nH]n2)cc1` [CARBOXYLIC ACID METABOLITE], the Duration was above 7 h with Rattus norvegicus [8], 2.8 h in the test with Rattus norvegicus [5], above 29 h in the test on Rattus norvegicus [12] and around 4 h in the test on Rattus norvegicus [7]. Further, the inhibition in vivo at 0.3 mg/kg with Rattus norvegicus [9] was 100%; in the test on Rattus norvegicus [10] it was 63%. For the same compound, testing at 1 mg/kg with Rattus norvegicus [11] gave an inhibition in vivo of 72%. In addition, testing at 0.1 mg/kg with Rattus norvegicus [4] gave an inhibition in vivo of 63%.

Compound `CCCCc1n[nH]c(C(=O)O)c1Cc1ccc(-c2ccccc2-c2nn[nH]n2)cc1` displayed an IC50 in [2] of 2 nM. This compound returned a Duration in the test on Rattus norvegicus [13] above 6 h. The inhibition in vivo at 1 mg/kg in the test with Rattus norvegicus [14] came out at 94%.

With `CCCCc1nn(-c2c(Cl)cccc2Cl)c(C(=O)OCC)c1Cc1ccc(-c2ccccc2-c2nn[nH]n2)cc1`, the Duration entry with Rattus norvegicus [15] was “inactive”. Besides, in the test on Rattus norvegicus [16], the inhibition in vivo at 1 mg/kg stood at 16%.

Take `CCCc1nn(Cc2ccccc2)c(C(=O)O)c1Cc1ccc(-c2ccccc2-c2nn[nH]n2)cc1`: the Duration with Rattus norvegicus [17] is above 24 h; with Rattus norvegicus [19], above 4 h; with Rattus norvegicus [20], above 23 h. Also, the results for the inhibition in vivo at 0.3 mg/kg with Rattus norvegicus [18] and in the test with Rattus norvegicus [22] were 82% and 95%, respectively. In test [2], the IC50 is 0.42 nM. In addition, in the test with Rattus norvegicus [21], the inhibition in vivo at 1 mg/kg was found to be 100%.

In the case of `CCCCc1nc(Cl)c(CO)n1Cc1ccc(-c2ccccc2-c2nnn[nH]2)cc1` [LOSARTAN], the inhibition in vivo at 3 mg/kg with Rattus norvegicus [23] was 94%. In addition, the Duration is above 6 h in the test on Rattus norvegicus [13], above 4.5 h with Rattus norvegicus [24], 5.5 h with Rattus norvegicus [12] and above 3.5 h in the test with Rattus norvegicus [25]. In the test on Rattus norvegicus [14], this compound yielded an inhibition in vivo at 1 mg/kg of 78%. Further, the results for the inhibition in vivo at 0.3 mg/kg with Rattus norvegicus [9] and with Rattus norvegicus [10] were 52% and 36%, respectively.

On to `CCCCc1nc(-c2ccccc2)c(C(=O)O)n1Cc1ccc(-c2ccccc2-c2nn[nH]n2)cc1`, for which the IC50 in test [2] is 2.1 nM. The compound also had an inhibition in vivo at 3 mg/kg in the test with Rattus norvegicus [26] of 100%. Besides, the Duration in the test on Rattus norvegicus [27] was above 24 h.

In [2], `CCCCc1nn(Cc2ccccc2)c(C(=O)O)c1Cc1ccc(-c2ccccc2-c2nn[nH]n2)cc1` showed an IC50 of 0.2 nM. The Duration in the test on Rattus norvegicus [19] is above 3 h; with Rattus norvegicus [20], above 24 h; with Rattus norvegicus [28] it was above 5 h. In the test with Rattus norvegicus [21], this compound gave an inhibition in vivo at 1 mg/kg of 100%. For the same compound, at 0.3 mg/kg the inhibition in vivo in the test with Rattus norvegicus [6] was 75%. 0.1 mg/kg produced 68% inhibition in vivo in the test on Rattus norvegicus [29].

Consider `CCCc1nn(CC(F)(F)F)c(C(=O)O)c1Cc1ccc(-c2ccccc2-c2nn[nH]n2)cc1`, for which the figures for the inhibition in vivo at 0.3 mg/kg with Rattus norvegicus [18] and with Rattus norvegicus [22] were 66% and 93%, respectively. In test [2], this compound displayed an IC50 of 1.6 nM. Also, the Duration is above 3 h in the test on Rattus norvegicus [19]; above 23 h with Rattus norvegicus [20]; around 5 h with Rattus norvegicus [28]; around 2 h with Rattus norvegicus [31]; above 24 h in the test with Rattus norvegicus [32]. Further, in the test with Rattus norvegicus [21], the inhibition in vivo at 1 mg/kg is 75%. The inhibition in vivo at 0.1 mg/kg in the test on Rattus norvegicus [30] stood at 54%; in the test on Rattus norvegicus [29], 62%.
